Experiment [1] is filed under the species Cavia porcellus. Description: In vitro nitric oxide release incubated in the presence of N-acetyl-cysteamine in phosphate buffer. It counts as functional. In short, it runs like this:
(§1)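 Compound (0.0075 mmol) stirred under argon at 37 °C for 1 h in 0.1 M phosphate buffer pH 7.40/acetonitrile 1:1; line 6 with N-acetylcysteamine 1 equiv per ONO2, line 5 without. After air exposure, Griess reagent 10 min, A540; nitrite quantified against 3–24 µM NaNO2 standards; % NO from one ONO2, control without compound, n = 3.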

The species named for experiment [2] is Cavia porcellus. The experiment can be described thus: In vitro nitric oxide release incubated in the absence of N-acetyl-cysteamine in phosphate buffer. The class given is functional. In short, it runs like this: as §1

For the compound `O=[N+]([O-])OCC(CO[N+](=O)[O-])O[N+](=O)[O-]` [NITROGLYCERIN], the Release in the experiment filed under Cavia porcellus [1] was found to be 5.3%; in the experiment listed under Cavia porcellus [2], 0.18%.
